Assay [1] has as its target Rhodesain (Trypanosoma brucei rhodesiense) (UniProt Q95PM0). Nature of the assay: Inhibition of Trypanosoma brucei rhodesiense recombinant rhodesain at 100 uM. A digest of the protocol: (§1)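 Single-point screen at 100 μM inhibitor (final). Recombinant enzyme in 50 mM acetate pH 5.5, 5 mM EDTA, 200 mM NaCl, 5 mM DTT, 10% DMSO final; Cbz-Phe-Arg-AMC 40 μM (or Cbz-Leu-Arg-AMC 25 μM) hydrolysis followed by fluorescence (ex 380/em 460 nm). % inhibition = 100(1 − vi/vc) from progress-curve slopes vs DMSO control; at least two independent assays.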

Assay [2] shares this target. Nature of the assay: Inhibition of Trypanosoma brucei rhodesiense rhodesain after 12 hrs by fluorescence spectroscopy-based on-bead assay. More on the design: concentration or dose not given beside the values. As to conditions: concentration not given here. An outline of the steps: (§2)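 Library members on resin (PEGA, theoretical loading 0.40 mmol/g; added as DMSO suspension, 0.64 mM final inhibitor) preincubated with enzyme 12 h, then Cbz-Phe-Arg-AMC 40 μM added; AMC release followed by fluorescence (ex 380/em 460 nm). Kinetics compared with inhibitor-free amino-PEGA resin.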

The subject of assay [3] is Plasmodium falciparum. Nature of the assay: Inhibition of Plasmodium falciparum recombinant falcipain-2 expressed in Escherichia coli at 100 uM after 20 min by spectrofluorometry. A digest of the protocol: as §1
The nature of assay [4]: Inhibition of Plasmodium falciparum falcipain-2 after 12 hrs by fluorescence spectroscopy-based on-bead assay. The following applies: concentration not given here. Set-up: concentration or dose not given beside the values. A digest of the protocol:
as §2

Assay [5] addresses Cathepsin B (Homo sapiens, UniProt P07858). Description: Inhibition of human liver cathepsin B at 100 uM.
The nature of assay [6]: Inhibition of Plasmodium falciparum recombinant falcipain-2 expressed in Escherichia coli after 20 min using Cbz-Phe-Arg-AMC as substrate by spectrofluorometry. The following applies: in the assay text read “over 5-10 min” for “after 20 min”. A digest of the protocol: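 Continuous assay without preincubation. Recombinant falcipain-2 in 50 mM acetate pH 5.5, 5 mM EDTA, 200 mM NaCl, 5 mM DTT, 10% DMSO final; Cbz-Phe-Arg-AMC (40 μM, Km 21.5 μM) or Cbz-Leu-Arg-AMC (25 μM, Km 8.4 μM). Fluorescence monitored 5-10 min at 0.1-80 μM inhibitor. Ki from Dixon plot, corrected to zero substrate; at least two independent assays.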

The target in assay [7] is Rhodesain (Trypanosoma brucei rhodesiense, UniProt Q95PM0). Description: Inhibition of Trypanosoma brucei rhodesiense recombinant rhodesain.
The subject of assay [8] is Plasmodium falciparum. Nature of the assay: Antiplasmodial activity against Plasmodium falciparum FCBR by fluorometric method. Format: functional, organism-based, FCBR/Columbia.
Assay [9] addresses Procathepsin L (Bos taurus, UniProt P25975). Nature of the assay: Inhibition of bovine spleen cathepsin L. A digest of the protocol:
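Cathepsin L (bovine spleen) or B (human liver) hydrolysis of Cbz-Phe-Arg-AMC (40 μM) followed by fluorescence for 5-10 min without preincubation at 0.1-80 μM inhibitor, 10% DMSO final.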

Calls of active or inactive are those of the source. The calls are words filed in the database; no cut-off is given here. Square brackets hold non-standard residues; d marks the D form. Peptide text beside a SMILES is read from it. * marks the point of attachment. Fumaroyl(AlaGlyPheOH) = C[C@H](NC(=O)/C=C/C(=O)*)C(=O)NCC(=O)N[C@@H](Cc1ccccc1)C(=O)O; Fumaroyl(GlyGlyPheOH) = O=C(/C=C/C(=O)*)NCC(=O)NCC(=O)N[C@@H](Cc1ccccc1)C(=O)O; Chg = N[C@H](C(=O)O)C1CCCCC1; Dap = NC[C@H](N)C(=O)O

Rhodesain (Trypanosoma brucei rhodesiense), sequence (Q95PM0 1-450): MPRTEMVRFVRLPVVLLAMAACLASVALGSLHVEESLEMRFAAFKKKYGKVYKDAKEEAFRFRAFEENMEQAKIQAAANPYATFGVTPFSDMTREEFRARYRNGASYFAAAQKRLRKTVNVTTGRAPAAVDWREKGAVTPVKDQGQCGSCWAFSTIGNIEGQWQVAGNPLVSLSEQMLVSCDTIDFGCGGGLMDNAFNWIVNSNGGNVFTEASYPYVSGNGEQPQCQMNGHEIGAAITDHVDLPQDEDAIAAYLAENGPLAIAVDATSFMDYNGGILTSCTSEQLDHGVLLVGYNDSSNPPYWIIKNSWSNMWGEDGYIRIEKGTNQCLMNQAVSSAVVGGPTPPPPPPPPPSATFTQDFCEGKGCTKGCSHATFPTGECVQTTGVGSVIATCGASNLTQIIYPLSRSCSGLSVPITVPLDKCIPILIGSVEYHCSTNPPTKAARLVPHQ
Rhodesain, sequence (Q95PM0 whole entry): as the sequence (Q95PM0 1-450) above
Procathepsin L, sequence (P25975 whole entry): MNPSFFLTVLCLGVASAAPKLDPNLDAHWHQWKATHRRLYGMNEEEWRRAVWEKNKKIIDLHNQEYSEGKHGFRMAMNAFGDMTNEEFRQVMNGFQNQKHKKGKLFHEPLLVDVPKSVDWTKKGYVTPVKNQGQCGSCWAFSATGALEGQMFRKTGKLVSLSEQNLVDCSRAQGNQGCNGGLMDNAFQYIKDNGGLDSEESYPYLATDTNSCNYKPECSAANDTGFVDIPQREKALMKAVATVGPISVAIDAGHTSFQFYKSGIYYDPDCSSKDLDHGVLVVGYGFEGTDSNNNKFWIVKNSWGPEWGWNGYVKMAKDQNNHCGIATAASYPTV

A word on the inhibition: it is the percentage by which the read-out fell short of the control. As for `Cc1ccc(C(=O)Nc2ccc(S(=O)(=O)O)c3cc(S(=O)(=O)O)cc(S(=O)(=O)O)c23)cc1NC(=O)c1cccc(NC(=O)Nc2cccc(C(=O)Nc3cc(C(=O)Nc4ccc(S(=O)(=O)O)c5cc(S(=O)(=O)O)cc(S(=O)(=O)O)c45)ccc3C)c2)c1`, in [1], the inhibition was 32%.
Take `CC(C)C[C@H](NC(=O)[C@H](CCC(N)=O)NC(=O)/C=C/C(=O)N[C@@H](C)C(=O)NCC(=O)N[C@@H](Cc1ccccc1)C(=O)O)C(=O)N[C@H](C(=O)N[C@H](C(N)=O)C(C)C)C(C)C` (HELM PEPTIDE1{[C[C@H](NC(=O)/C=C/C(=O)[*:2])C(=O)NCC(=O)N[C@@H](Cc1ccccc1)C(=O)O].Q.L.V.V.[am]}$$$$V2.0): the inhibition was 64% in [2]; 45% in assay [3]; 48% in [4]; 37% in assay [1]; 23% in [5].
For the compound `CC(C)C[C@H](NC(=O)[C@H](Cc1ccccc1)NC(=O)[C@H](CC(N)=O)NC(=O)/C=C/C(=O)NCC(=O)NCC(=O)N[C@@H](Cc1ccccc1)C(=O)O)C(=O)N[C@H](C(N)=O)C(C)C` (HELM PEPTIDE1{[O=C(/C=C/C(=O)[*:2])NCC(=O)NCC(=O)N[C@@H](Cc1ccccc1)C(=O)O].N.F.L.V.[am]}$$$$V2.0), the inhibition was 61% in assay [2]; 49% in assay [3]; 70% in assay [4]; 6% in assay [1]; 24% in [5].
As a reminder, the Ki is the dissociation constant of the complex between target and ligand, obtained from inhibition or displacement. As for `CC(C)C[C@H](NC(=O)[C@H](CC(N)=O)NC(=O)/C=C/C(=O)NCC(=O)NCC(=O)N[C@@H](Cc1ccccc1)C(=O)O)C(=O)N[C@@H](C)C(=O)N[C@H](C(N)=O)C(C)C` (HELM PEPTIDE1{[O=C(/C=C/C(=O)[*:2])NCC(=O)NCC(=O)N[C@@H](Cc1ccccc1)C(=O)O].N.L.A.V.[am]}$$$$V2.0), the Ki in [6] is 67.5 µM. Further, the inhibition in assay [2] was found to be 24%; in assay [3], 33%; in assay [4], 41%; in assay [1], 8%; in assay [5], 17%.
The IC50 is the concentration needed to halve the response being measured. On to `CC(C)C[C@H](NC(=O)[C@H](CC(N)=O)NC(=O)/C=C/C(=O)NCC(=O)NCC(=O)N[C@@H](Cc1ccccc1)C(=O)O)C(=O)N[C@@H](CC(C)C)C(=O)N[C@H](C(N)=O)C(C)C` (HELM PEPTIDE1{[O=C(/C=C/C(=O)[*:2])NCC(=O)NCC(=O)N[C@@H](Cc1ccccc1)C(=O)O].N.L.L.V.[am]}$$$$V2.0), for which the Ki was 10.1 µM in assay [6] and 2.7 µM in [7]. In addition, the inhibition in assay [2] was 71%; in assay [3], 92%; in [4], 70%; in assay [1], 63%; in assay [5], 21%. Moreover, the half-maximal inhibitory concentration (IC50) in assay [8] (Plasmodium falciparum, FCBR/Columbia, read-out: IC50) is 74 µM.
`CC(C)C[C@H](NC(=O)[C@@H](NC(=O)[C@H](CC(N)=O)NC(=O)/C=C/C(=O)NCC(=O)NCC(=O)N[C@@H](Cc1ccccc1)C(=O)O)c1ccccc1)C(=O)N[C@H](C(N)=O)C(C)C` (HELM PEPTIDE1{[O=C(/C=C/C(=O)[*:2])NCC(=O)NCC(=O)N[C@@H](Cc1ccccc1)C(=O)O].N.[Phg].L.V.[am]}$$$$V2.0): the inhibition constant (Ki) in assay [6] amounted to 21.3 µM. The inhibition in assay [2] came out at 50%; in [3], 76%; in [4] it was 51%; in assay [1], 26%; in [5], 13%. Besides, the half-maximal inhibitory concentration (IC50) entry in assay [8] is given as “Not Active”.
On to `CC(=O)NC[C@H](NC(=O)/C=C/C(=O)NCC(=O)NCC(=O)N[C@@H](Cc1ccccc1)C(=O)O)C(=O)N[C@@H](CC(C)C)C(=O)N[C@@H](C)C(=O)N[C@H](C(N)=O)C(C)C` (HELM PEPTIDE1{[O=C(/C=C/C(=O)[*:2])NCC(=O)NCC(=O)N[C@@H](Cc1ccccc1)C(=O)O].[O=C([C@H](CN[*:3])N[*:1])[*:2]].L.A.V.[am]}|PEPTIDE2{[ac]}$PEPTIDE1,PEPTIDE2,2:R3-1:R2$$$V2.0), for which the inhibition came out at 32% in [2], 18% in assay [3], 32% in assay [4] and 30% in assay [1]. The Ki in [9] was 20.8 µM. The inhibition entry in [5] is “inactive”.
Turning to `CC(=O)NC[C@H](NC(=O)/C=C/C(=O)NCC(=O)NCC(=O)N[C@@H](Cc1ccccc1)C(=O)O)C(=O)N[C@H](C(=O)N[C@@H](CC(C)C)C(=O)N[C@H](C(N)=O)C(C)C)c1ccccc1` (HELM PEPTIDE1{[O=C(/C=C/C(=O)[*:2])NCC(=O)NCC(=O)N[C@@H](Cc1ccccc1)C(=O)O].[O=C([C@H](CN[*:3])N[*:1])[*:2]].[Phg].L.V.[am]}|PEPTIDE2{[ac]}$PEPTIDE1,PEPTIDE2,2:R3-1:R2$$$V2.0), the values for the inhibition in assay [2] and in [4] were 66% and 38%, respectively.
Turning to `CC(=O)NC[C@H](NC(=O)/C=C/C(=O)NCC(=O)NCC(=O)N[C@@H](Cc1ccccc1)C(=O)O)C(=O)N[C@H](C(=O)N[C@H](C(=O)N[C@H](C(N)=O)C(C)C)C(C)C)c1ccccc1` (HELM PEPTIDE1{[O=C(/C=C/C(=O)[*:2])NCC(=O)NCC(=O)N[C@@H](Cc1ccccc1)C(=O)O].[O=C([C@H](CN[*:3])N[*:1])[*:2]].[Phg].V.V.[am]}|PEPTIDE2{[ac]}$PEPTIDE1,PEPTIDE2,2:R3-1:R2$$$V2.0), the inhibition in [2] amounted to 40%; in assay [4], 25%.
`CC(=O)NC[C@H](NC(=O)/C=C/C(=O)N[C@@H](C)C(=O)NCC(=O)N[C@@H](Cc1ccccc1)C(=O)O)C(=O)N[C@H](C(=O)N[C@@H](C)C(=O)N[C@H](C(N)=O)C(C)C)C1CCCCC1` ({Fumaroyl(AlaGlyPheOH)}-[Dap](Ac)[Chg]AV-NH2): the inhibition in [2] was determined as 29%; in assay [4] it was 35%.
The like results for `CC(=O)NC[C@H](NC(=O)/C=C/C(=O)N[C@@H](C)C(=O)NCC(=O)N[C@@H](Cc1ccccc1)C(=O)O)C(=O)N[C@H](C(=O)N[C@@H](CC(C)C)C(=O)N[C@H](C(N)=O)C(C)C)C1CCCCC1` ({Fumaroyl(AlaGlyPheOH)}-[Dap](Ac)[Chg]LV-NH2) were, in that order, 51% and 56%.
Turning to `CC(=O)NC[C@H](NC(=O)/C=C/C(=O)N[C@@H](C)C(=O)NCC(=O)N[C@@H](Cc1ccccc1)C(=O)O)C(=O)N[C@H](C(=O)N[C@H](C(=O)N[C@H](C(N)=O)C(C)C)C(C)C)C1CCCCC1` ({Fumaroyl(AlaGlyPheOH)}-[Dap](Ac)[Chg]VV-NH2), the inhibition was 46% in [2] and 40% in assay [4].
Consider `CC(=O)NC[C@H](NC(=O)/C=C/C(=O)NCC(=O)NCC(=O)N[C@@H](Cc1ccccc1)C(=O)O)C(=O)N[C@H](C(=O)N[C@@H](CC(C)C)C(=O)N[C@H](C(N)=O)C(C)C)C1CCCCC1` ({Fumaroyl(GlyGlyPheOH)}-[Dap](Ac)[Chg]LV-NH2), for which the inhibition was determined as 75% in [2] and 26% in assay [4].
Regarding `CC(=O)NC[C@H](NC(=O)/C=C/C(=O)NCC(=O)NCC(=O)N[C@@H](Cc1ccccc1)C(=O)O)C(=O)N[C@H](C(=O)N[C@H](C(=O)N[C@H](C(N)=O)C(C)C)C(C)C)C1CCCCC1` ({Fumaroyl(GlyGlyPheOH)}-[Dap](Ac)[Chg]VV-NH2), the inhibition in assay [2] and in assay [4] was 52% throughout.
